Results: ChEMBL document CHEMBL4270565, “Design, synthesis and antimicrobial evaluation of propylene-tethered ciprofloxacin-isatin hybrids” (Eur J Med Chem, 2018)
Converted amounts (≈) assume the structure as drawn.

Legend:
Providencia rettgeri = assay: Antibacterial activity against Providencia rettgeri ATCC 31052 after 18 to 24 hrs by two-fold serial dilution method; format: functional
Procedure, shortened: (§1)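 Agar two-fold dilution MIC. Compounds were dissolved in 0.1 N NaOH and water, then serially diluted in melted Mueller-Hinton agar, with top concentrations starting at 128. Plates were inoculated at about 10 cfu and incubated at 35 °C for 18–24 h. MIC was taken as the lowest concentration giving 90% inhibition of growth.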

Morganella morganii = assay: Antibacterial activity against Morganella morganii ATCC 25830 after 18 to 24 hrs by two-fold serial dilution method; format: functional; procedure, shortened: as §1
Proteus mirabilis = assay: Antibacterial activity against Proteus mirabilis 13-1 after 18 to 24 hrs by two-fold serial dilution method; format: functional; procedure, shortened: as §1
Klebsiella pneumoniae [1] = assay: Antibacterial activity against extended-spectrum beta-lactamase deficient Klebsiella pneumoniae 15-2 after 18 to 24 hrs by two-fold serial dilution method; format: functional; procedure, shortened: as §1
[2] = tested on: Mycobacterium tuberculosis; assay: Antimycobacterial activity against Mycobacterium tuberculosis H37Rv after 7 days; format: functional; conditions: 168 h
Procedure, shortened: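 Rapid direct susceptibility test in 48-well plates. Two-fold dilutions of compound from DMSO stocks were mixed with an equal volume of bacterial suspension. Medium-only wells served as growth controls and water-only wells as no-growth controls. Plates were sealed and held at 37 C in a humid box, and controls were checked at 3 days. MIC (90% growth inhibition) was read visually by high-magnification observation of the cells and re-read at 7 days.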

Proteus vulgaris = assay: Antibacterial activity against Proteus vulgaris ATCC 29905 after 18 to 24 hrs by two-fold serial dilution method; format: functional; procedure, shortened: as §1
Staphylococcus aureus [3] = assay: Antibacterial activity against methicillin-sensitive Staphylococcus aureus ATCC 29213 after 18 to 24 hrs by two-fold serial dilution method; format: functional
Procedure, shortened: (§2)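 Agar two-fold serial dilution in Mueller-Hinton agar. Strains came from the Chinese Center for Disease Control and Prevention. Compounds were dissolved in 0.1 N NaOH and water, then diluted in melted agar to final levels stepping down from 128. Plates were inoculated with bacterial cfu and incubated at 35 C for 18–24 h. MIC is the lowest concentration giving 90% growth inhibition.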

[4] = tested on: Stenotrophomonas maltophilia; assay: Antibacterial activity against Stenotrophomonas maltophilia ATCC 13636 after 18 to 24 hrs by two-fold serial dilution method; format: functional; procedure, shortened: as §1
[5] = tested on: Staphylococcus epidermidis; assay: Antibacterial activity against methicillin-sensitive Staphylococcus epidermidis ATCC 12228 after 18 to 24 hrs by two-fold serial dilution method; format: functional; procedure, shortened: as §1
Staphylococcus aureus [6] = assay: Antibacterial activity against methicillin-resistant Staphylococcus aureus ATCC 33591 after 18 to 24 hrs by two-fold serial dilution method; format: functional; procedure, shortened: as §2
Enterococcus faecium [7] = assay: Antibacterial activity against Enterococcus faecium 13-7 after 18 to 24 hrs by two-fold serial dilution method; format: functional; procedure, shortened: as §1
Serratia marcescens = assay: Antibacterial activity against Serratia marcescens ATCC 21074 after 18 to 24 hrs by two-fold serial dilution method; format: functional; procedure, shortened: as §1
Pseudomonas aeruginosa = assay: Antibacterial activity against Pseudomonas aeruginosa ATCC 27853 after 18 to 24 hrs by two-fold serial dilution method; format: functional; procedure, shortened: as §1
[8] = tested on: Acinetobacter calcoaceticus; assay: Antibacterial activity against Acinetobacter calcoaceticus ATCC 19606 after 18 to 24 hrs by two-fold serial dilution method; format: functional; procedure, shortened: as §1
[9] = tested on: Staphylococcus epidermidis; assay: Antibacterial activity against methicillin-resistant Staphylococcus epidermidis 13-3 after 18 to 24 hrs by two-fold serial dilution method; format: functional; procedure, shortened: as §2
Enterococcus faecalis [10] = assay: Antibacterial activity against Enterococcus faecalis ATCC 51299 after 18 to 24 hrs by two-fold serial dilution method; format: functional; procedure, shortened: as §1
Escherichia coli [11] = assay: Antibacterial activity against extended-spectrum beta-lactamase harboring Escherichia coli ATCC 35218 after 18 to 24 hrs by two-fold serial dilution method; format: functional; procedure, shortened: as §2
Enterobacter cloacae = assay: Antibacterial activity against Enterobacter cloacae ATCC 43560 after 18 to 24 hrs by two-fold serial dilution method; format: functional
Enterococcus faecalis [12] = assay: Antibacterial activity against Enterococcus faecalis ATCC 29212 after 18 to 24 hrs by two-fold serial dilution method; format: functional; procedure, shortened: as §1
[13] = Cytotoxicity against African green monkey Vero cells assessed as reduction in cell viability after 72 hrs by MTT assay; format: cell-based; conditions: chlorocebus sabaeus
Procedure, shortened: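 VERO cells were kept in MEM with Earle's salts and 10% FBS at 37 °C, 5% CO2. They were seeded in 96-well plates and allowed to recover for 24 h. Cells were then exposed to compounds in DMSO over a series from 1000 down to 4 for 72 h. Viability was read by MTT, and CC50 was calculated by Bliss analysis.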

Klebsiella pneumoniae [14] = assay: Antibacterial activity against extended-spectrum beta-lactamase harboring Klebsiella pneumoniae ATCC 700603 after 18 to 24 hrs by two-fold serial dilution method; format: functional; procedure, shortened: as §2
Citrobacter freundii = assay: Antibacterial activity against extended-spectrum beta-lactamase harboring Citrobacter freundii ATCC 43864 after 18 to 24 hrs by two-fold serial dilution method; format: functional; procedure, shortened: as §2
Enterococcus faecium [15] = assay: Antibacterial activity against Enterococcus faecium ATCC 700221 after 18 to 24 hrs by two-fold serial dilution method; format: functional; procedure, shortened: as §1
Klebsiella aerogenes = assay: Antibacterial activity against Enterobacter aerogenes ATCC 13048 after 18 to 24 hrs by two-fold serial dilution method; format: functional; procedure, shortened: as §1
Escherichia coli [16] = assay: Antibacterial activity against extended-spectrum beta-lactamase deficient Escherichia coli ATCC 25922 after 18 to 24 hrs by two-fold serial dilution method; format: functional; procedure, shortened: as §1
[17] = Tmax in ICR mouse at 50 mg/kg, po administered as single dose by HPLC analysis; format: ADME, organism-based; conditions: in vivo
Procedure, shortened: (§3)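 Mice (3 per group), fasted overnight, given a single oral dose of 50 mg/kg as a suspension in 0.5% CMC. Jugular vein blood taken at 0.25, 0.5, 1, 2, 4, 6, 8 and 24 h. Serum proteins precipitated with acetonitrile and centrifuged; the dried supernatant was redissolved in acetonitrile for HPLC. PK parameters were derived directly from the concentration–time data.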

[18] = tested on: Mycobacterium tuberculosis; assay: Potency index, ratio of ciprofloxacin MIC90 to compound MIC90 for Mycobacterium tuberculosis H37Rv; format: functional
[19] = tested on: Mycobacterium tuberculosis; assay: Potency index, ratio of rifampicin MIC90 to compound MIC90 for Mycobacterium tuberculosis H37Rv; format: functional
[20] = AUC (0 to infinity) in ICR mouse at 50 mg/kg, po administered as single dose by HPLC analysis; format: ADME, organism-based; design: dose 50 mg/kg, route oral, time infinity; conditions: in vivo; procedure, shortened: as §3
[21] = Elimination half life in ICR mouse at 50 mg/kg, po administered as single dose by HPLC analysis; format: ADME, organism-based; conditions: in vivo, read-out: beta t1/2 (converted)
[22] = Cmax in ICR mouse at 50 mg/kg, po administered as single dose by HPLC analysis; format: ADME, organism-based; design: dose 50 mg/kg, route oral; conditions: in vivo; procedure, shortened: as §3
[23] = Half life in mouse microsomes; format: ADME, Microsome

| SMILES | MIC90 (Providencia rettgeri) [µg/mL] | MIC90 (Morganella morganii) [µg/mL] | MIC90 (Proteus mirabilis) [µg/mL] | MIC90 (Klebsiella pneumoniae [1]) [µg/mL] | MIC90 [2] [µg/mL] | MIC90 (Proteus vulgaris) [µg/mL] | MIC90 (Staphylococcus aureus [3]) [µg/mL] | MIC90 [4] [µg/mL] | MIC90 [5] [µg/mL] | MIC90 (Staphylococcus aureus [6]) [µg/mL] | MIC90 (Enterococcus faecium [7]) [µg/mL] | MIC90 (Serratia marcescens) [µg/mL] | MIC90 (Pseudomonas aeruginosa) [µg/mL] | MIC90 [8] [µg/mL] | MIC90 [9] [µg/mL] | MIC90 (Enterococcus faecalis [10]) [µg/mL] | MIC90 (Escherichia coli [11]) [µg/mL] | MIC90 (Enterococcus faecalis [12]) [µg/mL] | CC50 at 72 h [13] [µg/mL] | MIC90 (Klebsiella pneumoniae [14]) [µg/mL] | also measured |
| --- | --- | --- | --- | --- | --- | --- | --- | --- | --- | --- | --- | --- | --- | --- | --- | --- | --- | --- | --- | --- | --- |
| CCO/N=C1\C(=O)N(CCCN2CCN(c3cc4c(cc3F)c(=O)c(C(=O)OCCCN3C(=O)/C(=N/OCC)c5cc(C)ccc53)cn4C3CC3)CC2)c2ccc(C)cc21 | 64 (≈ 78.1 µM) | 32 (≈ 39 µM) | 64 (≈ 78.1 µM) | 32 (≈ 39 µM) | 50 (≈ 61 µM) | 64 (≈ 78.1 µM) | 64 (≈ 78.1 µM) | 128 (≈ 156 µM) | 32 (≈ 39 µM) | 128 (≈ 156 µM) | > 128 | 64 (≈ 78.1 µM) | 128 (≈ 156 µM) | 64 (≈ 78.1 µM) | 64 (≈ 78.1 µM) | 128 (≈ 156 µM) | 16 (≈ 19.5 µM) | 64 (≈ 78.1 µM) | 64 (≈ 78.1 µM) | 128 (≈ 156 µM) | MIC90 (Enterobacter cloacae): 128 µg/mL (≈ 156 µM); MIC90 (Citrobacter freundii): 64 µg/mL (≈ 78.1 µM); MIC90 (Enterococcus faecium [15]): 128 µg/mL (≈ 156 µM); MIC90 (Klebsiella aerogenes): 64 µg/mL (≈ 78.1 µM); MIC90 (Escherichia coli [16]): 16 µg/mL (≈ 19.5 µM) |
| Cc1ccc2c(c1)C(=O)C(=O)N2CCCN1CCN(c2cc3c(cc2F)c(=O)c(C(=O)O)cn3C2CC2)CC1 | ≤ 0.03 | ≤ 0.03 | ≤ 0.03 | 0.06 (≈ 0.113 µM) | 0.1 (≈ 0.188 µM) | ≤ 0.03 | 0.125 (≈ 0.235 µM) | 0.06 (≈ 0.113 µM) | 0.125 (≈ 0.235 µM) | 0.125 (≈ 0.235 µM) | 32 (≈ 60.1 µM) | 0.25 (≈ 0.469 µM) | 2 (≈ 3.76 µM) | 0.25 (≈ 0.469 µM) | 2 (≈ 3.76 µM) | 0.5 (≈ 0.939 µM) | ≤ 0.03 | 0.5 (≈ 0.939 µM) | 64 (≈ 120 µM) | 1 (≈ 1.88 µM) | Tmax [17]: 1.3 h; Ratio [18]: 4; MIC90 (Enterobacter cloacae): ≤ 0.03 µg/mL; Ratio [19]: 8; AUC(0-inf) [20]: 4990 ng·h/mL; half-life [21]: 246 min; Cmax [22]: 1230 ng/mL; MIC90 (Citrobacter freundii): ≤ 0.03 µg/mL; MIC90 (Enterococcus faecium [15]): 4 µg/mL (≈ 7.51 µM); MIC90 (Klebsiella aerogenes): 0.06 µg/mL (≈ 0.113 µM); half-life [23]: 31 min; MIC90 (Escherichia coli [16]): ≤ 0.03 µg/mL |
| O=C(O)c1cn(C2CC2)c2cc(N3CCNCC3)c(F)cc2c1=O [CIPROFLOXACIN] | ≤ 0.03 | ≤ 0.03 | ≤ 0.03 | ≤ 0.03 | 0.78 (≈ 2.35 µM) | ≤ 0.03 | 0.25 (≈ 0.754 µM) | 2 (≈ 6.04 µM) | 0.125 (≈ 0.377 µM) | 0.5 (≈ 1.51 µM) | 128 (≈ 386 µM) | 0.06 (≈ 0.181 µM) | 0.25 (≈ 0.754 µM) | 0.5 (≈ 1.51 µM) | 64 (≈ 193 µM) | 0.5 (≈ 1.51 µM) | ≤ 0.03 | 0.5 (≈ 1.51 µM) | 128 (≈ 386 µM) | 0.5 (≈ 1.51 µM) | Tmax [17]: 1.8 h; AUC(0-inf) [20]: 17800 ng·h/mL; Cmax [22]: 3130 ng/mL; MIC90 (Citrobacter freundii): ≤ 0.03 µg/mL; MIC90 (Enterococcus faecium [15]): 8 µg/mL (≈ 24.1 µM); MIC90 (Klebsiella aerogenes): ≤ 0.03 µg/mL; MIC90 (Escherichia coli [16]): ≤ 0.03 µg/mL |
